TCR CD3 inh = human TCR-CD3 binding inhibition. TAMRA-labeled TCR probe fluorescence, biochemical. inhibition, % at 9.4 µM. hit rate 0.37% among 360,000; in the data active = inhibition above about 19%;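 also: recombinant mutant TCR 2C K166C tagged with TAMRA read by polarization; 0% = receptor in buffer alone and 100% = receptor with positive control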
PRMT1 inh = PRMT1 (human) inhibition, primary screen. Q99873. recombinant PRMT1, activity-based probe fluorescence polarization. inhibition, % at 2.79 µM. hit rate 1.3% among 370,000. AID 652257;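 active = inhibition above about 21% made by adding two undisclosed values, limit read from the data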
HTRA1 inhibitor = blocks human HTRA1 serine peptidase | Q92743 | recombinant HTRA1, FP-rhodamine activity-based probe, fluorescence polarization | inhibition, % at 5.96 µM | hit rate 0.5% among 340,000 | AID 504803; in the data active = inhibition above about 36%;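 also: 0% = enzyme with DMSO and 100% = wells lacking enzyme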
SIAE primary = inhibitors of human sialic acid acetylesterase SIAE | Q9HAT2 | SIAE FP-Rh probe binding, fluorescence polarization | inhibition, % at 9.66 µM | hit rate 0.69% among 370,000;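 active = inhibition above a cutoff: mean of compounds within the control limits plus 3 SD of those, cut at about 17% in these data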;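 also: 0% = plate median of compound wells and 100% = probe without SIAE protein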
Target sequence (Q9HAT2 whole entry, looked up): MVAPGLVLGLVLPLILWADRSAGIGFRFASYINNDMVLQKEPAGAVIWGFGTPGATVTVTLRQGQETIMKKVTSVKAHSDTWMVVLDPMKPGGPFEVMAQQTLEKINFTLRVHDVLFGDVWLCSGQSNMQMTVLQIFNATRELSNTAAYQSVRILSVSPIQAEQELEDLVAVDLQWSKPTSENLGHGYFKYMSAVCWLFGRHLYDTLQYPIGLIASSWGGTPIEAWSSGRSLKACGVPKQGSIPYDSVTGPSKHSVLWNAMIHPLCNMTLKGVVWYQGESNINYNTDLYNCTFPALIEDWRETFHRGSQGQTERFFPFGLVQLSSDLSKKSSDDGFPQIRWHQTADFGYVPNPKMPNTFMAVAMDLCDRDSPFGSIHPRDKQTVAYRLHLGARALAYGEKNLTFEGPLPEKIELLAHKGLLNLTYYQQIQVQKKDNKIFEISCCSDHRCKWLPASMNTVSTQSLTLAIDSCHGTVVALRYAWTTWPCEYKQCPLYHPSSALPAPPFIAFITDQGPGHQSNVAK
ABHD4 inh = ABHD4 (mouse) inhibition, primary FP screen | Q8VD66 | purified mABHD4, FP-Rh probe fluorescence polarization | inhibition, % at 8.92 µM | hit rate 0.54% among 370,000;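 active = inhibition exceeding the mean over every tested compound plus 3 SD, cut at about 30% in these data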;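 also: 0% = plate median of compound wells and 100% = S159A mutant with DMSO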
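assay system = mABHD4 protein | compound dosing = single nominal dose of 8.92 µM, 0.89% DMSO final | read-out basis = percent inhibition of probe binding, normalized to plate controls | schedule = Enzyme–compound pre-incubation 45 min, then probe 60 min, both 25 °C | detection = fluorescence polarization, excitation 525 nm, emission 598 nm, BODIPY TMR filters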
PAD4 FP inh = PAD4 (human) enzyme inhibition; recombinant PAD4, RCA probe fluorescence polarization; inhibition, % at 6.36 µM; hit rate 0.41% among 330,000;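 active = percent inhibition above a cutoff equal to the mean of all tested compounds plus 3 SD, cut at about 15% in these data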;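 also: 0% = PAD4 with RCA probe and DMSO and 100% = probe without PAD4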
PRMT1 inh conf = PRMT1 (human) inhibition, FP confirmation | hit rate 42% among 3,300 | inhibition, % at 2.79 µM | recombinant His-PRMT1, activity-based probe fluorescence polarization | shares compounds with PRMT1 inh;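 active = mean inhibition across replicates above the hit cutoff derived for the earlier primary screen, cut at about 22% in these data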
Numbers without * were called inactive; . = not tested or not shown. A selection: hits, their analogues and other compounds. The true share with any hit is near 2.9%.

SMILES | TCR CD3 inh | PRMT1 inh | HTRA1 inhibitor | SIAE primary | ABHD4 inh | PAD4 FP inh | PRMT1 inh conf
Cc1cccc(C2NC(=O)c3c(sc(C)c3C)N2)c1O (centres undefined) | 1.1 | 52.6* | -5.4 | 5.3 | 10.3 | 2.8 | 2.3
CC(=Nc1ccccc1)c1sc2ccccc2c1O | 1.0 | 32.9* | -2.5 | 9.3 | -3.6 | 7.9 | 32.5*
Nc1cc(Cl)nc(N/N=C/c2ccc([N+](=O)[O-])cc2)n1 | 7.1 | 1.0 | -4.8 | 7.0 | 4.1 | -1.4 | .
CCO[C@H]1OC(C(=O)N2CCN(Cc3ccc4c(c3)OCO4)CC2)=C[C@@H](c2csc3ccccc23)[C@@H]1CCCO | 5.8 | 96.5* | -32.2 | 4.2 | 0.0 | -3.2 | -0.6
Cc1cccc(N2C(=O)C(Cl)=C(N3CCOCC3)C2=O)c1 | 0.0 | 27.9* | 3.2 | -3.0 | 8.9 | -2.6 | 1.0
CC1=C(C(=O)Nc2ccccc2)C(c2ccc(Cl)cc2)n2c(s/c(=C/c3cccc(OCC(=O)O)c3)c2=O)=N1 (centres undefined) | 8.0 | 26.3* | -44.9 | -35.5 | -37.6 | 0.0 | 5.3
Cc1ccc(C(=O)Nc2ncc3c(n2)CC(c2ccco2)CC3=O)cc1 (centres undefined) | -8.6 | 33.2* | 1.6 | -1.6 | -2.5 | -2.2 | 3.6
COC(=O)c1cc2c(-c3ccccc3)cc3ccccn3c-2c1C(=O)OC | 2.0 | 5.9 | 11.2 | -5.2 | 14.8 | 4.9 | .
OCc1ccccc1CNCc1ccccc1 | 6.5 | -0.1 | 3.5 | 1.5 | -1.2 | 0.4 | .
CCOC(=O)Cn1cc(CN2C(C(=O)OC)CN(C3CCCC3)CCS2(=O)=O)nn1 (centres undefined) | . | -0.9 | . | 7.0 | -5.0 | . | .
O=C1C=CC(=Nc2ccc(F)cc2)O1 | 0.3 | 50.3* | -0.3 | 2.5 | 2.2 | . | 79.4*
CC(=O)Nc1ccc(SC[C@H](Cc2ccccc2)N2CCN(CCc3ccccc3)CCC2=O)cc1 | -0.8 | 29.2* | -14.6 | 3.9 | 3.7 | 6.6 | 41.9*
O=C1CC(N2CCN(c3ccc(O)cc3)CC2)C(=O)N1c1ccc2c(c1)OCO2 (centres undefined) | -5.0 | 39.1* | 4.2 | 3.1 | 9.5 | -3.2 | -1.5
O=C(CSCc1ccco1)c1cccs1 | 2.9 | 25.2* | -1.8 | 0.0 | 6.7 | 1.3 | 70.4*
Cc1ccc2oc(=O)c(/C=C(\O)C(C)(C)C)nc2c1 | 0.7 | 1.6 | 1.3 | 6.0 | 21.4 | -12.3 | .
Cn1c(SCc2ccc(C(C)(C)C)cc2)nnc1-c1ccco1 | . | 0.7 | . | -1.8 | -6.6 | . | .
CC(=O)OC(C(=O)Nc1nccs1)c1ccccc1 (centres undefined) | 1.7 | -0.5 | 8.2 | -6.5 | -9.0 | -3.5 | .
O=C(Nc1ccccc1)c1nnsc1S(=O)c1ccc(Cl)cc1 (centres undefined) | 5.5 | 81.3* | -29.5 | 0.3 | -0.4 | 4.6 | 87.8*
CCC1CCc2sc(C(=O)Nc3cc(S(=O)(=O)N4CCOCC4)ccc3OC)cc2C1 (centres undefined) | . | 2.4 | . | -7.7 | -14.0 | . | .
O=C(NCSc1ccnc(SCNC(=O)c2ccccc2)n1)c1ccccc1 | 0.1 | 14.3 | 10.7 | 9.9 | 1.1 | -6.0 | .
COc1ccc(C(=O)OCCN2CCN(C3CN(Cc4cn(Cc5cccc(C)c5)nn4)S(=O)(=O)C3)CC2)cc1OC (centres undefined) | . | -0.9 | . | -1.1 | 4.3 | . | .
COc1ccc(CCNC2CC(=O)N(CCc3ccc(OC)c(OC)c3)C2=O)cc1OC (centres undefined) | -0.4 | 54.3* | -3.4 | -3.3 | 10.7 | . | 1.1
O=C1CCCC2=C1Sc1ccccc1N2 | -1.5 | 36.6* | . | 4.6 | 4.6 | -2.0 | 17.4
CN(C)c1ccc(C2NCCS2)cc1 (centres undefined) | -2.7 | 35.3* | 4.6 | 6.0 | 6.8 | -1.3 | 33.9*
CC(=O)C1=C(O)C(=O)N(CCc2c[nH]c3ccccc23)C1c1ccco1 (centres undefined) | 5.5 | 28.4* | 4.4 | 7.2 | 18.5 | -5.9 | 5.3
SMILES | TCR CD3 inh | PRMT1 inh | HTRA1 inhibitor | SIAE primary | ABHD4 inh | PAD4 FP inh | PRMT1 inh conf
COc1ccc(OC)c(S(=O)(=O)NCC2CCN(C(=O)C(=O)c3cc4ccccc4o3)CC2)c1 | 1.4 | 1.1 | . | -2.8 | 1.7 | . | .
O=C(NCc1ccco1)c1cc2cc(Br)ccc2o1 | 8.2 | 31.0* | -2.9 | -3.0 | -13.2 | -3.5 | 24.7*
O=C(CSc1nnc(-c2ccccn2)n1-c1ccc(Cl)cc1)Nc1ccc(S(=O)(=O)Nc2nccs2)cc1 | . | 0.0 | . | -12.8 | -7.7 | . | .
O=C1N2CCCc3cccc(c32)C12Nc1ccccc1S2 (centres undefined) | -5.0 | 39.7* | 2.4 | 6.2 | 13.4 | . | 22.9*
O=C(CC1SC(=O)N(c2ccccc2)C1=O)Nc1ccc(Br)cc1 (centres undefined) | -16.4 | 32.2* | . | -0.9 | -17.6 | -16.7 | 102.1*
C[C@@H](CO)N(Cc1cn(Cc2ccccc2)nn1)S(=O)(=O)c1ccc(F)cc1Br | . | -1.8 | . | 1.0 | 2.6 | . | .
O=S(=O)(CC1NCCc2ccccc21)NCCc1ccccc1 (centres undefined) | . | 4.3 | . | 1.8 | 0.2 | . | .
CC(COc1cc(F)cc(F)c1)CN1CCC(C(O)(c2ccccc2)c2ccccc2)CC1 (centres undefined) | . | -9.6 | . | -9.4 | -1.6 | . | .
Clc1cc(Cl)cc(CNC2CCC23CCCCC3)c1 (centres undefined) | . | -1.5 | . | 7.7 | -1.3 | . | .
COc1ccc(NC(=O)c2ccc(NC(=O)CN3CCN(c4ccc(O)cc4)CC3)cc2)cc1 | 3.9 | 33.7* | -1.1 | 6.3 | 1.9 | . | 6.6
COc1ccc(-c2ccc3c(n2)CCCN3Cc2ccccc2C(F)(F)F)cc1 | -0.3 | -2.1 | . | -5.2 | -6.0 | . | .
CCCCc1ccc(CC(=O)Nc2cc(S(=O)(=O)N3CCOCC3)ccc2O)cc1 | 0.8 | 31.7* | -1.5 | -0.5 | 0.4 | -3.2 | 13.4
COc1cc(N)c(Cl)cc1C(=O)OCC(=O)NCC1CCCO1 (centres undefined) | 3.8 | -4.2 | 6.9 | -7.2 | -1.0 | -3.1 | .
CN1CCc2c(sc3c2C(=O)NC(c2ccc(-c4ccc(Cl)cc4)o2)N3)C1 (centres undefined) | 1.0 | 13.3 | . | 1.3 | -1.6 | -1.8 | .
O=C(NC(Cc1c[nH]c2ccccc12)C(=O)OCC(=O)c1cccc2ccccc12)c1cccs1 (centres undefined) | 1.4 | 50.3* | -44.4 | -20.9 | -48.4 | 1.9 | -0.7
Cc1ccc(S(=O)(=O)SCCCSS(=O)(=O)c2ccc(C)cc2)cc1 | -2.9 | 95.7* | -0.9 | 7.6 | 6.1 | . | 91.5*
COc1ccc(C(C(=O)N(C)C2CCCC2)N(Cc2ccc(F)cc2)C(=O)c2cc(C)[nH]n2)cc1OC (centres undefined) | . | -3.7 | . | 5.3 | 2.0 | . | .
CC(=O)NC(C)c1cc(Cl)c2ccccc2c1O (centres undefined) | 2.1 | -1.2 | -0.7 | 5.8 | 0.2 | 6.4 | .

Source: PubChem BioAssay
